# According to ChEMBL document CHEMBL1145760, “Design, synthesis and biological evaluation of benzimidazole/benzothiazole and benzoxazole derivatives as cyclooxygenase inhibitors” (Bioorg Med Chem Lett, 2003):
# Legend:
# [1] = molecular target: T1, Prostaglandin G/H synthase 1 (Homo sapiens, UniProt P23219); experiment: Inhibitory activity against Prostaglandin G/H synthase 1 in human whole blood assay as TXB2 generation; format: tissue-based
# Procedure, shortened: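 COX-1 activity measured in human whole blood by TXB2 generation. IC50 values were estimated by nonlinear regression of dose–response curves and are the average of three determinations.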
# [2] = molecular target: T2, Prostaglandin G/H synthase 2 (Homo sapiens, UniProt P35354); experiment: Inhibitory activity against Prostaglandin G/H synthase 2 in human whole blood assay as LPS induced PGE-2 generation.; format: tissue-based
# T2 sequence (P35354 whole entry): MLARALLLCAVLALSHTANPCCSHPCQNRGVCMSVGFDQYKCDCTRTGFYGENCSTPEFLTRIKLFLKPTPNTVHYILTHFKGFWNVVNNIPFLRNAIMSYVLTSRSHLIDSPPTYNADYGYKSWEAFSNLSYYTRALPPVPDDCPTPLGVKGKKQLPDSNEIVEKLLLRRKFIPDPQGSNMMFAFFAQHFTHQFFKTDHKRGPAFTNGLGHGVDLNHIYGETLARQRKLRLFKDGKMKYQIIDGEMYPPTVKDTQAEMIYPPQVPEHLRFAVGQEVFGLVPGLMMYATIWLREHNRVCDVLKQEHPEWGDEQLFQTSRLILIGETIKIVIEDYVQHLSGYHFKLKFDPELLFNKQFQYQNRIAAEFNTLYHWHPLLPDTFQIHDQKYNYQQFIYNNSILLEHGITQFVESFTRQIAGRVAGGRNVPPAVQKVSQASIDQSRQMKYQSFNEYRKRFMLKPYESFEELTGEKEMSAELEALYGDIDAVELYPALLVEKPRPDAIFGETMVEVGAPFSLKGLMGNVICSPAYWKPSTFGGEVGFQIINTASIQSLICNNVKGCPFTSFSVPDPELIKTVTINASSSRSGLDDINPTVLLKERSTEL
# [3] = molecular target: T1, Prostaglandin G/H synthase 1; experiment: Ratio for inhibition of COX-1 to that of COX-2
# T1 sequence (P23219 whole entry): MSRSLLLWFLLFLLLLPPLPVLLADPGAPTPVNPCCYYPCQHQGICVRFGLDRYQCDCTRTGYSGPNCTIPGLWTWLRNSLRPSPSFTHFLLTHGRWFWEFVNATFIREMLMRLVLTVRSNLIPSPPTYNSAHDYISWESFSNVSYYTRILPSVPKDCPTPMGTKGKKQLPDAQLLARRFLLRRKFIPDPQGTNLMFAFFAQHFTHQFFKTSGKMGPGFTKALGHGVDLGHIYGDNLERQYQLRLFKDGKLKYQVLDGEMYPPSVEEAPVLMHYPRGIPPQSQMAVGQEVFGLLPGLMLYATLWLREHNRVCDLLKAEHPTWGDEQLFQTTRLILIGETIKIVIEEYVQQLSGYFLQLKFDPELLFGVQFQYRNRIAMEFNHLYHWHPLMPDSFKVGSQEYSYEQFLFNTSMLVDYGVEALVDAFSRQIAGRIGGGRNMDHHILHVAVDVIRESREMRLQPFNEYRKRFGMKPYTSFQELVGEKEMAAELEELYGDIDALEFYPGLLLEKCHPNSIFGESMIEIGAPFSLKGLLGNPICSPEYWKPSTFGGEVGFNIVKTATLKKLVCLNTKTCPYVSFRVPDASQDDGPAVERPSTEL
SMILES,IC50 [1] [µM],IC50 [2] [µM],Ratio [3]
CCCCCCCCCCCCCCCc1cccc(OC)c1CSc1nc2ccccc2s1,> 500,1.06,> 470
CCCCCCCCCCCCCCCc1cccc(OC)c1CSc1nc2cc([N+](=O)[O-])ccc2[nH]1,,,> 220
CCCCCCCCCCCCCCCc1cccc(OCC)c1CSc1nc2ccc(OC)cc2[nH]1,> 500,6.25,
CCCCCCCCCCCCCCCc1cccc(OC)c1CSc1nc2cc(C)ccc2[nH]1,> 500,2.63,> 190
CCCCCCCCCCCCCCCc1cccc(OC)c1CSc1nc2cc(OC(F)F)ccc2[nH]1,,> 10,
CCCCCCCCCCCCCCCc1cccc(OCC)c1CSc1nc2ccccc2o1,,> 10,
CCCCCCCCCCCCCCCc1cccc(OC)c1CSc1nc2cc(OC)ccc2[nH]1,,> 10,
CCCCCCCCCCCCCCCc1cccc(OC)c1CSc1nc2ccccc2o1,> 500,2.77,> 220
CCCCCCCCCCCCCCCc1cccc(OCC)c1CSc1nc2ccc(OC(F)F)cc2[nH]1,,> 10,
CCCCCCCCCCCCCCCc1cccc(OCC)c1CSc1nc2ccc([N+](=O)[O-])cc2[nH]1,> 500,3.84,
CCCCCCCCCCCCCCCc1cccc(OCC)c1CSc1nc2cc(OC)ccc2[nH]1,,,> 80
CCCCCCCCCCCCCCCc1cccc(OCC)c1CSc1nc2ccccc2[nH]1,> 500,1.47,> 340
CCCCCCCCCCCCCCCc1cccc(OCC)c1CSc1nc2ccc(C)cc2[nH]1,,> 10,
CCCCCCCCCCCCCCCc1cccc(OC)c1CSc1nc2ccccc2[nH]1,,> 10,
CCCCCCCCCCCCCCCc1cccc(OCC)c1CSc1nc2ccccc2s1,,> 10,
CCCCCCCCCCCCCCCc1cccc(OCC)c1CSc1nc2cc([N+](=O)[O-])ccc2[nH]1,,,> 130
CCCCCCCCCCCCCCCc1cccc(O)c1CSc1nc2cc(OC)ccc2[nH]1,384,1,384
CCCCCCCCCCCCCCCc1cccc(OC)c1CSc1nc2ccc([N+](=O)[O-])cc2[nH]1,> 500,2.27,
